Measured values reported in ChEMBL document CHEMBL4118209, “Development of autotaxin inhibitors: A series of zinc binding triazoles” (Bioorg Med Chem Lett, 2018).
Converted amounts (≈) assume the structure as drawn. Each block holds one compound with its values, some of them ahead of it.

Legend:
[1] = target: T1, Voltage-gated inwardly rectifying potassium channel KCNH2 (Homo sapiens, UniProt Q12809); assay: Displacement of [3H]dofetilide from human ERG expressed in HEK293 cells after 45 mins by scintillation counting method
T1 sequence (Q12809 whole entry): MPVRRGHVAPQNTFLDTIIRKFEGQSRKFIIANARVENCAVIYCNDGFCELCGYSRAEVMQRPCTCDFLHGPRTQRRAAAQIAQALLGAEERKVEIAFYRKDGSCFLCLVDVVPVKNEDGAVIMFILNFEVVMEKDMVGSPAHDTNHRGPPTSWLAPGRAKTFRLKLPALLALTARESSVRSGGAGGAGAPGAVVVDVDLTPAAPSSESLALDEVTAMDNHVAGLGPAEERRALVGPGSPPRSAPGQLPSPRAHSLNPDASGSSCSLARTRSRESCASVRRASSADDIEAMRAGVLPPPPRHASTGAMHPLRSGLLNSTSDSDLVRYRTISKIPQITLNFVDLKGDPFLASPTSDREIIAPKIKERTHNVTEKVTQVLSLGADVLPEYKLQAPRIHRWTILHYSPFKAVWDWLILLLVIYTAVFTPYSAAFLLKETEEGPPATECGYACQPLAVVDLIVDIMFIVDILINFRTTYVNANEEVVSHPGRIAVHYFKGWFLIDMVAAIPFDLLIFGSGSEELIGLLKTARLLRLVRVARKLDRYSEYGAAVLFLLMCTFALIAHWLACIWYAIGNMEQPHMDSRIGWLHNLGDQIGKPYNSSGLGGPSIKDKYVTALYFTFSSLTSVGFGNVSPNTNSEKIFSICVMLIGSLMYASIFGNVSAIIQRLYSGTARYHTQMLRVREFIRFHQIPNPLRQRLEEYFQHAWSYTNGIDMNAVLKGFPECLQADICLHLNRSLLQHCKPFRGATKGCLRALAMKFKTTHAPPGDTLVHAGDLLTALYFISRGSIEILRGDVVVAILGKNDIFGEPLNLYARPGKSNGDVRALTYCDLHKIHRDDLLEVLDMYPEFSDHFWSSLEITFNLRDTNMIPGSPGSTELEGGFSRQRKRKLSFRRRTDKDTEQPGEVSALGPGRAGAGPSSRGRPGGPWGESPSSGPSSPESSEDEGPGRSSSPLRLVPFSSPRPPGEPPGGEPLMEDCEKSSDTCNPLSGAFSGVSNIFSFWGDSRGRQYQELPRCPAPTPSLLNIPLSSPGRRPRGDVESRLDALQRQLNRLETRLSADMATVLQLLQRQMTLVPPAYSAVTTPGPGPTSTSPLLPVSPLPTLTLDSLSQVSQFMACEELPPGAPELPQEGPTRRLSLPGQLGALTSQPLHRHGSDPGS

[2] = Oral bioavailability in Lewis rat at 1 to 100 mg/kg dosed via gavage after 1.25 to 24 hrs; assay type: ADME, organism-based; settings: in vivo
[3] = Equilibrium solubility of compound at pH 6.8 by high-throughput screening method; settings: buffer
[4] = Permeability assessed as drug absorption at 50 ug/ml after 5 hrs by PAMPA; settings: at 50 µg/mL
[5] = Cmax in Sprague-Dawley rat at 10 mg/kg, po; assay type: ADME, organism-based; design: dose 10 mg/kg, route oral; settings: in vivo
Rattus norvegicus [6] = assay: In vivo inhibition of ATX in Sprague-Dawley rat assessed as reduction in LPA 24:4 levels in serum at 0.3 mg/kg, po measured over 24 hrs by LCMS analysis relative to control; assay type: functional; settings: in the assay text read “LPA 20:4” for “LPA 24:4”
In short: (§1)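 Male Sprague-Dawley rats (n = 6 per group) were given compound or vehicle (0.5% methyl cellulose:0.5% Tween80) orally at 5 ml/kg. Tail-vein blood was taken at various times without anticoagulant, held 30 min at room temperature, and spun at 700g for 10 min. Serum was stored at −80 °C. LPA isoforms were measured by LC-MS/MS, and PK/PD was assessed with a link model.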

Rattus norvegicus [7] = assay: In vivo inhibition of ATX in Sprague-Dawley rat assessed as reduction in LPA 18:1 levels in serum at 0.3 mg/kg, po measured over 24 hrs by LCMS analysis relative to control; assay type: functional; in short: as §1
[8] = Clearance in Sprague-Dawley rat at 1 mg/kg, iv; assay type: ADME, organism-based; settings: in vivo
Rattus norvegicus [9] = assay: In vivo inhibition of ATX in po dosed Sprague-Dawley rat assessed as reduction in LPA 18:0 levels in serum measured over 24 hrs by LCMS analysis; assay type: functional, organism-based; in short: as §1
[10] = Oral bioavailability in Sprague-Dawley rat at 10 mg/kg; assay type: ADME, organism-based; settings: in vivo
[11] = Volume of distribution at steady state in Sprague-Dawley rat at 1 mg/kg, iv; assay type: ADME, organism-based; settings: in vivo, read-out: Vdss
Rattus norvegicus [12] = assay: In vivo inhibition of ATX in Sprague-Dawley rat assessed as reduction in LPA 18:0 levels in serum at 0.3 mg/kg, po measured over 24 hrs by LCMS analysis relative to control; assay type: functional; in short: as §1
Rattus norvegicus [13] = assay: In vivo inhibition of ATX in po dosed Sprague-Dawley rat assessed as reduction in LPA 18:1 levels in serum measured over 24 hrs by LCMS analysis; assay type: functional, organism-based; in short: as §1
Autotaxin [14] = target: T2, Autotaxin (Homo sapiens, UniProt Q13822); assay: Inhibition of ATX in human serum assessed as reduction in LPA 18:1 levels after 3 hrs by LC-MS/MS analysis
In short: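 Human serum was cleared of coagulated blood by centrifugation (2100g, 10 min, room temperature) and stored at −80 °C. It was incubated with compound (0.5 nM–10 μM) with shaking at 37 °C for 3 h. LPA was extracted into methanol with 30 mM citric acid and LPA 17:0 internal standard (0.5 µM), then quantified by LC-MS/MS (negative-ion MRM). IC50 was obtained by non-linear regression.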

Autotaxin [15] = target: T2, Autotaxin; assay: Inhibition of ATX (unknown origin) assessed as decrease in choline release
[16] = Thermodynamic solubility in FeSSIF; assay type: physicochemical; settings: read-out: Therm_solubility
[17] = Tmax in Sprague-Dawley rat at 10 mg/kg, po; assay type: ADME, organism-based; settings: in vivo
Rattus norvegicus [18] = assay: In vivo inhibition of ATX in po dosed Sprague-Dawley rat assessed as reduction in LPA 16:0 levels in serum measured over 24 hrs by LCMS analysis; assay type: functional, organism-based; in short: as §1
Rattus norvegicus [19] = assay: In vivo inhibition of ATX in Sprague-Dawley rat assessed as reduction in LPA 16:0 levels in serum at 0.3 mg/kg, po measured over 24 hrs by LCMS analysis relative to control; assay type: functional; in short: as §1
[20] = target: T1, Voltage-gated inwardly rectifying potassium channel KCNH2; assay: Inhibition of human ERG expressed in CHO-K1 cells at -90 mV holding potential by Qpatch clamp assay
Rattus norvegicus [21] = assay: In vivo inhibition of ATX in po dosed Sprague-Dawley rat assessed as reduction in LPA 24:4 levels in serum measured over 24 hrs by LCMS analysis; assay type: functional, organism-based; settings: in the assay text read “LPA 20:4” for “LPA 24:4”; in short: as §1
[22] = Intrinsic clearance in Sprague-Dawley rat liver microsomes at 1 uM by HPLC analysis; assay type: ADME, microsome; settings: read-out: CLH
Rattus norvegicus [23] = assay: AUC (0 to infinity) in Sprague-Dawley rat at 10 mg/kg, po; assay type: ADME, organism-based; design: dose 10 mg/kg, time infinity, route oral; settings: in vivo
[24] = Intrinsic clearance in human liver microsomes at 1 uM by HPLC analysis; assay type: ADME, microsome; settings: read-out: CLH
[25] = Half life in Sprague-Dawley rat at 1 mg/kg, iv; assay type: ADME, organism-based; settings: in vivo
[26] = Fraction unbound in human plasma at 5 uM after 2 to 6 hrs by rapid equilibrium dialysis method; assay type: ADME, cell-free
[27] = Fraction unbound in rat plasma at 5 uM after 2 to 6 hrs by rapid equilibrium dialysis method; assay type: ADME, cell-free

Structure (SMILES): O=C(CCN1CCN(C(=O)OCc2cc(Cl)cc(Cl)c2)CC1)c1ccc2[nH]c(=O)oc2c1
IC50 [1]: 2700 nM
bioavailability [2]: 43 to 83%
solubility thermodynamic [3]: 10 to 11 µg/mL (≈ 20.9 to 23 µM)
Drug absorption [4]: 81%

Structure (SMILES): O=C(CCCc1c[nH]nn1)NC1CCN(C(=O)OCc2ccc(Cl)cc2Cl)CC1
Drug absorption [4]: 43%

Structure (SMILES): O=C(CCc1c[nH]nn1)NC1CCN(C(=O)OCc2cc(Cl)cc(Cl)c2)CC1
microsomal CLint at 1 µM [22]: 75 µL/min/mg

Structure (SMILES): O=C(NCCN1CCN(C(=O)OCc2cc(Cl)cc(Cl)c2)CC1)c1c[nH]c(=O)o1
IC50 (Autotaxin [15]): 370 nM
solubility thermodynamic [3]: 60 µg/mL (≈ 135 µM)
Drug absorption [4]: 35%

Structure (SMILES): CN(CCC1CCN(C(=O)OCc2cc(Cl)cc(Cl)c2)CC1)C(=O)c1c[nH]c(=O)o1
Cmax [5]: 3.4 µM
clearance [8]: 12 mL/min/kg
bioavailability [10]: 80%
Vd [11]: 2.2 L/kg
Tmax [17]: 2.5 h
microsomal CLint at 1 µM [22]: 235 µL/min/mg
AUC (Rattus norvegicus [23]): 25 µM·h
half-life [25]: 288 min
fraction unbound at 5 µM [26]: 0.005

Structure (SMILES): O=C(CCCc1c[nH]nn1)NC1CCN(C(=O)OCc2cc(F)cc(Cl)c2)CC1
Drug absorption [4]: 35%

Structure (SMILES): CN(C(=O)CCCc1c[nH]nn1)C1CCN(C(=O)OCc2cc(Cl)cc(Cl)c2)CC1
Drug absorption [4]: 89%

Structure (SMILES): Cn1cc(CCCC(=O)NC2CCN(C(=O)OCc3cc(Cl)cc(Cl)c3)CC2)nn1
IC50 (Autotaxin [15]): 1370 nM

Continued by falling IC50 (Autotaxin [15]), values first:

IC50 (Autotaxin [15]): 240 nM
Structure (SMILES): O=C(CCN1CCN(C(=O)OCC2CCCCC2)CC1)c1ccc2[nH]c(=O)oc2c1

IC50 (Autotaxin [15]): 170 nM
Structure (SMILES): O=C(CCN1CCN(C(=O)OCC2CCCC2)CC1)c1ccc2[nH]c(=O)oc2c1

IC50 (Autotaxin [15]): 150 nM
microsomal CLint at 1 µM [22]: 51 µL/min/mg
Drug absorption [4]: 97%
Structure (SMILES): CN(CCC1CCN(C(=O)OCc2cc(Cl)cc(Cl)c2)CC1)C(=O)c1c[nH]nn1
IC50 [20]: 8.6 µM

IC50 (Autotaxin [15]): 130 nM
Structure (SMILES): O=C(CCN1CCN(C(=O)OCc2ccccc2)CC1)c1ccc2[nH]c(=O)oc2c1

IC50 (Autotaxin [15]): 86 nM
solubility thermodynamic [3]: 80 µg/mL (≈ 181 µM)
Drug absorption [4]: 68%
Structure (SMILES): O=C(NCCC1CCN(C(=O)OCc2cc(Cl)cc(Cl)c2)CC1)c1c[nH]c(=O)o1

IC50 (Autotaxin [15]): 39 nM
Drug absorption [4]: 35%
Structure (SMILES): O=C(CCCc1c[nH]nn1)NC1CCN(C(=O)OCc2ccc(C(F)(F)F)cc2)CC1

IC50 (Autotaxin [15]): 18 nM
Structure (SMILES): O=C(OCc1cc(Cl)cc(Cl)c1)N1CCC(N2CCN(C(=O)c3ccc4[nH]c(=O)oc4c3)CC2)C1 (racemic)

IC50 (Autotaxin [15]): 10 nM
Structure (SMILES): O=C(NCCC1CN(C(=O)OCc2cc(Cl)cc(Cl)c2)CCO1)c1ccc2[nH]c(=O)oc2c1 (racemic)

IC50 (Autotaxin [15]): 8 nM
Structure (SMILES): O=C(NCC1(O)CCN(C(=O)OCc2cc(Cl)cc(Cl)c2)CC1)c1ccc2[nH]c(=O)oc2c1

IC50 (Autotaxin [15]): 7.7 nM
Drug absorption [4]: 21%
Structure (SMILES): N#Cc1cc(Cl)cc(COC(=O)N2CCC(NC(=O)CCCc3c[nH]nn3)CC2)c1

IC50 (Autotaxin [15]): 3.9 nM
Structure (SMILES): O=C(OCc1cc(Cl)cc(Cl)c1)N1CC(N2CCN(C(=O)c3ccc4[nH]c(=O)oc4c3)CC2)C1

Cmax [5]: 2.85 µM
clearance [8]: 16 mL/min/kg
IC50 (Rattus norvegicus [9]): 20 nM
bioavailability [10]: 68%
Vd [11]: 2.5 L/kg
IC50 (Rattus norvegicus [13]): 20 nM
IC50 (Autotaxin [14]): 9 nM
IC50 (Autotaxin [15]): 3.1 nM
solubility thermodynamic [16]: 126 µg/mL (≈ 286 µM)
Tmax [17]: 1.3 h
IC50 (Rattus norvegicus [18]): 20 nM
IC50 (Rattus norvegicus [21]): 20 nM
microsomal CLint at 1 µM [22]: 104 µL/min/mg
AUC (Rattus norvegicus [23]): 17 µM·h
Drug absorption [4]: 43%
microsomal CLint at 1 µM [24]: 59 µL/min/mg
half-life [25]: 318 min
fraction unbound at 5 µM [26]: 0.026
fraction unbound at 5 µM [27]: 0.04
Structure (SMILES): O=C(CCCc1c[nH]nn1)NC1CCN(C(=O)OCc2cc(Cl)cc(Cl)c2)CC1
inhibition in vivo at 0.3 mg/kg (Rattus norvegicus [6]): 70 to 80%
inhibition in vivo at 0.3 mg/kg (Rattus norvegicus [7]): 70 to 80%
inhibition in vivo at 0.3 mg/kg (Rattus norvegicus [12]): 70 to 80%
inhibition in vivo at 0.3 mg/kg (Rattus norvegicus [19]): 70 to 80%
IC50 [20]: 20.9 µM
